Active and inactive are the calls of the source.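 Rule for the calls: active = peak KCNK3 inhibition above a set limit at some dose, plus a fitted dose-response curve; inactive = no KCNK3 inhibition, or no dose-response curve.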

In this test the target is Potassium channel subfamily K member 3 (Rattus norvegicus) (UniProt O54912). The experiment in a line: inhibition of rat KCNK3 channel, SAR follow-up, selectivity assay for KCNK9 inhibitor project, cell-based, FluxOR thallium flux, CRC set 2 (AID 623912). Particulars: KCNK3-expressing cells, FluxOR thallium flux fluorescence; for flux ratio, lower = inhibition: at 3 µM (top of the series). Put shortly: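 Assay system: tetracycline-induced CHO cells expressing rat KCNK3 potassium channel. Probe or stimulus: Tl+/K+ sulfate stimulus buffer (5x stock). Dosing: concentration series of compound. Incubation: dye 90 min, compound 20 min, both room temperature. Measured by: FluxOR Tl+ flux fluorescence. Evaluation: IC50 from normalized flux signal. Replicates: duplicate or more.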
Potassium channel subfamily K member 3 (Rattus norvegicus), sequence (O54912 whole entry, looked up): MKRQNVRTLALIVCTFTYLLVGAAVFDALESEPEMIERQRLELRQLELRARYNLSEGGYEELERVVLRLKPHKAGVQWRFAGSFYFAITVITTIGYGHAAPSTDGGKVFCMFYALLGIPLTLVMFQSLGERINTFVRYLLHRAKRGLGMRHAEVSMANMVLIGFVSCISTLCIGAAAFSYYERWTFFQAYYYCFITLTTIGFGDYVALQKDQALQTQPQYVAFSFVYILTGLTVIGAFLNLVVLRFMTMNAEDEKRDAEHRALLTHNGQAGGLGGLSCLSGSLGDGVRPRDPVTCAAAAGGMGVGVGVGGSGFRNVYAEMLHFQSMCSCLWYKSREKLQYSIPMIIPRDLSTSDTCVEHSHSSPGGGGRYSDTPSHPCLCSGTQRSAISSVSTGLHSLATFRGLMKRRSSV

By IC50 is commonly meant the concentration needed to halve the response being measured. As for `CCOc1ccccc1NC(=O)c1cccc(NC(=O)C2CCCO2)c1` (stereo not given), the IC50 is 129 nM.
On the same count and under the same terms, to `CCOc1ccccc1NC(=O)c1cccc(NC(=O)c2ccccc2)c1` belongs 121 nM.
The same measure, in the same setting: in the case of `O=C(Nc1cccc(NC(=O)c2ccoc2)c1)c1ccccc1` it was 799 nM; in that of `CC(C1CC2CCC1C2)n1c(-c2ccccc2F)n[nH]c1=S` (stereo not given), 2200 nM.
For the compound `Cc1ccccc1-c1n[nH]c(=S)n1C(C)C1CC2CCC1C2` (stereo not given), the concentration for half-maximal inhibition (IC50) was 912 nM.
On the same count and under the same terms, to `O=C(Nc1cccc(NC(=O)c2ccco2)c1)c1ccccc1` belongs 36.5 nM; to `Cc1cccc(C(=O)Nc2cccc(NC(=O)c3ccco3)c2)c1`, 143 nM; to `O=C(Nc1cccc(NC(=O)c2cccs2)c1)c1ccccc1`, 29.4 nM.
Same read-out and setting: to `Cc1cccc(C(=O)Nc2cccc(NC(=O)c3cccc(C(F)(F)F)c3)c2)c1` belongs 11 nM; to `COc1ccccc1NC(=O)c1cccc(NC(=O)c2ccccc2OC)c1`, 8 nM.
Take `COc1ccc(-c2n[nH]c(=S)n2C(C)C2CC3CCC2C3)cc1` (stereo not given): the “flux ratio, lower = inhibition” value was “inactive”.
`Cc1cccc(C(=O)Nc2cccc(NC(=O)C3CCCCC3)c2)c1`: the IC50 was 17 nM.
`CCOc1ccccc1NC(=O)c1cccc(NC(=O)c2ccccc2Cl)c1`: the IC50 was 83.9 nM.
On the same count and under the same terms, in the case of `CCOc1ccccc1NC(=O)c1cccc(NC(=O)C2CCCC2)c1` it was 68.3 nM; in that of `Cc1cccc(C(=O)Nc2cccc(NC(=O)c3ccccc3OC(F)(F)F)c2)c1`, 28.5 nM.
Still for that read-out and setting: to `Cc1cccc(C(=O)Nc2cccc(NC(=O)c3ccccc3OCC(C)C)c2)c1` belongs 206 nM.
As to `COc1ccccc1C(=O)Nc1cccc(NC(=O)c2ccccc2)c1`, the IC50 is 222 nM.
With `Cc1cccc(C(=O)Nc2cccc(NC(=O)c3cccc(C)c3)c2)c1`, the concentration for half-maximal inhibition (IC50) is 29.6 nM.
For `CCOc1ccccc1C(=O)Nc1cccc(NC(=O)c2ccccc2C(F)(F)F)c1`, the half-maximal inhibitory concentration (IC50) is 2 nM.
Same read-out and setting: in the case of `CC(NC(=O)c1ccco1)C1CC2CCC1C2` (stereo not given) it was 70 nM; in that of `CCOc1ccccc1NC(=O)c1cccc(NC(=O)c2cccc(C)c2)c1`, 17 nM; in that of `COc1ccccc1C(=O)Nc1cccc(NC(=O)c2cccc(C)c2)c1`, 11 nM.
Same read-out and setting: to `COc1ccccc1NC(=O)c1cccc(NC(=O)C2CCCCC2)c1` belongs 86 nM; to `CC(C)n1c(-c2ccco2)n[nH]c1=S`, 92.2 nM.
For the compound `Cc1cccc(C(=O)Nc2cccc(NC(=O)c3ccccc3)c2)c1`, the IC50 was 96.3 nM.
On the same count and under the same terms, to `CC(C1CC2CCC1C2)n1c(-c2ccco2)n[nH]c1=S` (stereo not given) belongs 341 nM; to `O=C(Nc1cccc(NC(=O)C2CCCCC2)c1)c1ccccc1`, 79.2 nM; to `COc1cccc(C(=O)Nc2cccc(NC(=O)c3cccc(C)c3)c2)c1`, 31 nM.
Still for that read-out and setting: in the case of `CC(C1CC2CCC1C2)n1c(-c2cccc(F)c2)n[nH]c1=S` (stereo not given) it was 82 nM; in that of `Cc1ccccc1C(=O)Nc1cccc(NC(=O)c2ccccc2)c1`, 104 nM; in that of `CCOc1ccccc1NC(=O)c1cccc(NC(=O)c2ccccc2C)c1`, 140 nM.
The same measure, in the same setting: to `COc1ccccc1NC(=O)c1cccc(NC(=O)c2ccccc2)c1` belongs 64 nM.
Take `CN(C)c1ccc(C(=O)Nc2cccc(NC(=O)c3ccccc3)c2)cc1`: the half-inhibitory concentration (IC50) is 259 nM.
Turning to `COc1ccc(C(=O)Nc2cccc(NC(=O)c3cccc(C)c3)c2)cc1`, the IC50 is 1330 nM.
In the case of `O=C(Nc1cccc(NC(=O)c2ccc(C(F)(F)F)cc2)c1)c1ccccc1`, the “flux ratio, lower = inhibition” value was “inactive”.
Consider `COc1ccccc1C(=O)Nc1cccc(NC(=O)c2ccccc2C(C)C)c1`, for which the IC50 is 7 nM.
Still for that read-out and setting: in the case of `CCOc1ccccc1NC(=O)c1cccc(NC(=O)C2CC2)c1` it was 1070 nM; in that of `CCOc1ccccc1NC(=O)c1cccc(NC(=O)c2cccc(Cl)c2)c1`, 39 nM; in that of `CCOc1ccccc1NC(=O)c1cccc(NC(=O)c2ccccc2OC)c1`, 6.53 nM.
Regarding `CC(C1CC2CCC1C2)n1c(-c2ccco2)nnc1C(F)(F)F` (stereo not given), the IC50 was 1180 nM.
